According to ChEMBL document CHEMBL1154186, “Synthesis, kinase inhibitory potencies, and in vitro antiproliferative evaluation of new Pim kinase inhibitors” (J Med Chem, 2009):

What was measured:
[1] = target: T1, Mitogen-activated protein kinase 12 (Homo sapiens) (UniProt P53778); assay: Inhibition of p38-gamma assessed as residual enzyme activity at 10 uM relative to untreated control
T1 sequence (whole entry): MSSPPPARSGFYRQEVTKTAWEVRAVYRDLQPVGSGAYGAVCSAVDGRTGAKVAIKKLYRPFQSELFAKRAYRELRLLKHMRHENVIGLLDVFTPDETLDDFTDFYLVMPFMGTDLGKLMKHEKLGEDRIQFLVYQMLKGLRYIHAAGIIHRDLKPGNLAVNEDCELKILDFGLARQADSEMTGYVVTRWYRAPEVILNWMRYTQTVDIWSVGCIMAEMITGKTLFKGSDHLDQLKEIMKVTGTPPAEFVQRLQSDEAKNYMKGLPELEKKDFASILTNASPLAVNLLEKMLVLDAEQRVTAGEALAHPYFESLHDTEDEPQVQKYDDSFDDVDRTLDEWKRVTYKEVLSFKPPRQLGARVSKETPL
Summary of the method: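 p38γ and p38δ MAPK run at 5 µM [γ-33P]ATP, and p38α at 50 µM, each with 10 mM Mg acetate. Buffer 50 mM Tris/HCl pH 7.5, 0.1 mM EGTA, 0.1% 2-mercaptoethanol. 10 µM compound, 30 min at 21 °C. P81 filter capture. Residual activity relative to control, duplicates.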

[2] = target: Proto-oncogene tyrosine-protein kinase Src (Homo sapiens) (UniProt P12931); assay: Inhibition of Src assessed as residual enzyme activity at 10 uM relative to untreated control
Chain of Proto-oncogene tyrosine-protein kinase Src (Homo sapiens) (P12931 2-536 limits assumed): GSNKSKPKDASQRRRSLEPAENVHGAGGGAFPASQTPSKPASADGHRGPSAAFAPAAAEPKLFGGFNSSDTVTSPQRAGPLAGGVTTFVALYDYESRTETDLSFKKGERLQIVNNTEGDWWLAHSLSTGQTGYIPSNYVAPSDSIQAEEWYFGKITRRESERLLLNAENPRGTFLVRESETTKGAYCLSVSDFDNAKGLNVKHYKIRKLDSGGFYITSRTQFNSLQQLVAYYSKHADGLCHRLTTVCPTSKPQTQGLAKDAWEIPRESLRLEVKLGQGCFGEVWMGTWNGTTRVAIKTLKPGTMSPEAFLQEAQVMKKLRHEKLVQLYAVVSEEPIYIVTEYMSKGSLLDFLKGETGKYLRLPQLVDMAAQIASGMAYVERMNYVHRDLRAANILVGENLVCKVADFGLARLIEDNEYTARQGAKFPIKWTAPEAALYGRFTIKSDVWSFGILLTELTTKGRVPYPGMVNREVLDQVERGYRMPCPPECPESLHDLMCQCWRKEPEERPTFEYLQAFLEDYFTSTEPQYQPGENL

[3] = target: RAC-alpha serine/threonine-protein kinase (Homo sapiens) (UniProt P31749); assay: Inhibition of PKBalpha assessed as residual enzyme activity at 10 uM relative to untreated control
Chain of RAC-alpha serine/threonine-protein kinase (Homo sapiens) (P31749 whole entry): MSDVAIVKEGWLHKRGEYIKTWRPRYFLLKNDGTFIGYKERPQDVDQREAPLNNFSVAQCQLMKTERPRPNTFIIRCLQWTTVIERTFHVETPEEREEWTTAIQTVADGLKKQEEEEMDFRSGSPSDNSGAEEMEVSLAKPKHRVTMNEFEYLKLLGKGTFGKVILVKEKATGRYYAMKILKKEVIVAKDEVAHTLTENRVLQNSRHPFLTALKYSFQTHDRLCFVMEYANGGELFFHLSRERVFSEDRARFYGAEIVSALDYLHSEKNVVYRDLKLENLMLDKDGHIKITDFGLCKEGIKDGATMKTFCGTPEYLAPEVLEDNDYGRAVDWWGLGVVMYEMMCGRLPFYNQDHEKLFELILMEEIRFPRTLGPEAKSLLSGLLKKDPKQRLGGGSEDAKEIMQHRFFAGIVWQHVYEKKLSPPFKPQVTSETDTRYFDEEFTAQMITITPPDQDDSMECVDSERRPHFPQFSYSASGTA
Summary of the method: (§1)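 Radiometric filter-binding assay at 21 °C for 30 min. Mix: 50 mM Tris/HCl pH 7.5, 0.1 mM EGTA, 0.1% 2-mercaptoethanol, 10 mM Mg acetate and [γ-33P]ATP (800 cpm/pmol) at 5 µM. Stopped with orthophosphoric acid and spotted on P81. Compound at 10 µM; activity given as % remaining versus no-inhibitor control, duplicates. Kinases human full-length unless noted.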

[4] = target: RAC-beta serine/threonine-protein kinase (Homo sapiens) (UniProt P31751); assay: Inhibition of PKBbeta assessed as residual enzyme activity at 10 uM relative to untreated control
Chain of RAC-beta serine/threonine-protein kinase (Homo sapiens) (P31751 whole entry): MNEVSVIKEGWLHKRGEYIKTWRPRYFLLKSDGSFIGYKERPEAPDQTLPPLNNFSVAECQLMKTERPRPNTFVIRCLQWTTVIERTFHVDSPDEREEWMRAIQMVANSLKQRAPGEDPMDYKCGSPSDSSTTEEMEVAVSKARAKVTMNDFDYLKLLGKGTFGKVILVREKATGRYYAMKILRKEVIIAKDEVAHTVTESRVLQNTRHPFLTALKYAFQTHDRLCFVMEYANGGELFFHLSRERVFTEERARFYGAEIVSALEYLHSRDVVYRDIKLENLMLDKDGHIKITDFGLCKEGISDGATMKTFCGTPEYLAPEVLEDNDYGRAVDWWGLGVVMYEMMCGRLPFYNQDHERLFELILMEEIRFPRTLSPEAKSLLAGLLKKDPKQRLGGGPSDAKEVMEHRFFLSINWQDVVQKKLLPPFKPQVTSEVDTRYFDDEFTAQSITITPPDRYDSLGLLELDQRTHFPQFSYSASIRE
Summary of the method: (§2)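 Assayed with [γ-33P]ATP at 50 µM and 10 mM Mg acetate in 50 mM Tris/HCl pH 7.5, 0.1 mM EGTA, 0.1% 2-mercaptoethanol, 30 min, 21 °C. Phosphoric acid stop, P81 filter capture. ERK2 and Lck are mouse; AMPK is rat. 10 µM compound; % activity remaining relative to control without inhibitor, duplicates.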

[5] = target: Calcium/calmodulin-dependent protein kinase kinase 1 (Homo sapiens) (UniProt Q8N5S9); assay: Inhibition of CAMKKalpha assessed as residual enzyme activity at 10 uM relative to untreated control
Chain of Calcium/calmodulin-dependent protein kinase kinase 1 (Homo sapiens) (Q8N5S9 whole entry, looked up): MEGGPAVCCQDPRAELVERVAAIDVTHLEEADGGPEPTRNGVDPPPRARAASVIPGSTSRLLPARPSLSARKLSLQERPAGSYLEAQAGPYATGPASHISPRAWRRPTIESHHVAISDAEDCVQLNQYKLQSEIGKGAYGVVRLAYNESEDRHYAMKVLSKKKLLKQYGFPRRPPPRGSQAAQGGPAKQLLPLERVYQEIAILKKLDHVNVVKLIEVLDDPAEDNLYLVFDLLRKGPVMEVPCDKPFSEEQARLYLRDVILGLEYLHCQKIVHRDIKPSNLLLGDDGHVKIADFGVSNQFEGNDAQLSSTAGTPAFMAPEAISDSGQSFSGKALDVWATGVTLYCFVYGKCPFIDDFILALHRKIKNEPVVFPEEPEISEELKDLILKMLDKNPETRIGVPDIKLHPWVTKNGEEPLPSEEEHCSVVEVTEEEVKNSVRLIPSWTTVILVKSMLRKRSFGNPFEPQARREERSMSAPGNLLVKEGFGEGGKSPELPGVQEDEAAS

[6] = target: MAP/microtubule affinity-regulating kinase 3 (Homo sapiens) (UniProt P27448); assay: Inhibition of MARK3 assessed as residual enzyme activity at 10 uM relative to untreated control; summary of the method: as §1
Chain of MAP/microtubule affinity-regulating kinase 3 (Homo sapiens) (P27448 whole entry, looked up): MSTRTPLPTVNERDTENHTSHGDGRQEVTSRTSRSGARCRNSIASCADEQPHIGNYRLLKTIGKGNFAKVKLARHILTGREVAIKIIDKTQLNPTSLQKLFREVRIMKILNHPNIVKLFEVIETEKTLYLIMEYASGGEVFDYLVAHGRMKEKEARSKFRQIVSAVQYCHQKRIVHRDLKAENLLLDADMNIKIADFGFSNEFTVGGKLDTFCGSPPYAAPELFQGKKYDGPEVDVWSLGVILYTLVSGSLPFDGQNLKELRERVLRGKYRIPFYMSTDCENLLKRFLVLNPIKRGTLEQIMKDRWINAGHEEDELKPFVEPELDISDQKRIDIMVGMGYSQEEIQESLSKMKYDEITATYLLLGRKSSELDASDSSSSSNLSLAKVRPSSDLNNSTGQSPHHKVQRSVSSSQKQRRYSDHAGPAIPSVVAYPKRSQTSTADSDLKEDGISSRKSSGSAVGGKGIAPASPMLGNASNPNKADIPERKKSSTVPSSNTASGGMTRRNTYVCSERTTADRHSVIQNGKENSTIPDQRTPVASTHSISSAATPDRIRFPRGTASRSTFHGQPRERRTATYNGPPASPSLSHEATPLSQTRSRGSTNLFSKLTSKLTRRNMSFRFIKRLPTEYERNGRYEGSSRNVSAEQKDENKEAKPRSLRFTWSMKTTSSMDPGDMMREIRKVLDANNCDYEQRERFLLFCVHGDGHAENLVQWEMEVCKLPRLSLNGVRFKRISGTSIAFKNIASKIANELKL

[7] = target: Maternal embryonic leucine zipper kinase (Homo sapiens) (UniProt Q14680); assay: Inhibition of MELK assessed as residual enzyme activity at 10 uM relative to untreated control; summary of the method: as §2
Chain of Maternal embryonic leucine zipper kinase (Homo sapiens) (Q14680 whole entry, looked up): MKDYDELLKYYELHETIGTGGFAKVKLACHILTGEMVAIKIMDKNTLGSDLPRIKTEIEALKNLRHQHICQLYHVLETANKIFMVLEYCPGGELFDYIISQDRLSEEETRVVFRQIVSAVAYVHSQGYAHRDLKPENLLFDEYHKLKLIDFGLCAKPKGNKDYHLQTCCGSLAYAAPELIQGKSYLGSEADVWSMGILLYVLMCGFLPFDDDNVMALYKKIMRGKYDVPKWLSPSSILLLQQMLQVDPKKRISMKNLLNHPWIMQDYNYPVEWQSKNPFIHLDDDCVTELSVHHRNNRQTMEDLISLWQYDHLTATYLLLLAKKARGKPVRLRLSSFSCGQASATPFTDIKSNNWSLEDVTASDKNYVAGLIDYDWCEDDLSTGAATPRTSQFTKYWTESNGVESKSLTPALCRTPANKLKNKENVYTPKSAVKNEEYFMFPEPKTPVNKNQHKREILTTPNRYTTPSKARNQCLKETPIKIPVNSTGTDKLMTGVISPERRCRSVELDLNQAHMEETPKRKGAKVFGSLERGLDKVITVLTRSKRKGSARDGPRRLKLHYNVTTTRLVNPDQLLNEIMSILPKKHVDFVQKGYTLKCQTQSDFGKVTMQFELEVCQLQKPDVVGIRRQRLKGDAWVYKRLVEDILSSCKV

[8] = target: T2, Serine/threonine-protein kinase Nek2 (Homo sapiens) (UniProt P51955); assay: Inhibition of NEK2alpha assessed as residual enzyme activity at 10 uM relative to untreated control; summary of the method: as §2
T2 sequence (whole entry): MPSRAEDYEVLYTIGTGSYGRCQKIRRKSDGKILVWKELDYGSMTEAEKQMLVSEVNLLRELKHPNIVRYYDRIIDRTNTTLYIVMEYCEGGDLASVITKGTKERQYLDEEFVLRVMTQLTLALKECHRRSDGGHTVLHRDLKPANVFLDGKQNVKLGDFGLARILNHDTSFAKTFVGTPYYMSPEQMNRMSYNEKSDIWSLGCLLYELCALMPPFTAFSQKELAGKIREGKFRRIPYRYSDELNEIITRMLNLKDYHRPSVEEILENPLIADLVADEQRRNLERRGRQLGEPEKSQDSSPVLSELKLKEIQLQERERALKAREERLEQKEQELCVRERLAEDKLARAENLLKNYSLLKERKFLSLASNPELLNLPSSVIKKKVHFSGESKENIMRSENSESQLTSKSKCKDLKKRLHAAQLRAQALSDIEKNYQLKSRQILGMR

[9] = target: T3, Eukaryotic elongation factor 2 kinase (Homo sapiens) (UniProt O00418); assay: Inhibition of EF2K assessed as residual enzyme activity at 10 uM relative to untreated control
T3 sequence (whole entry): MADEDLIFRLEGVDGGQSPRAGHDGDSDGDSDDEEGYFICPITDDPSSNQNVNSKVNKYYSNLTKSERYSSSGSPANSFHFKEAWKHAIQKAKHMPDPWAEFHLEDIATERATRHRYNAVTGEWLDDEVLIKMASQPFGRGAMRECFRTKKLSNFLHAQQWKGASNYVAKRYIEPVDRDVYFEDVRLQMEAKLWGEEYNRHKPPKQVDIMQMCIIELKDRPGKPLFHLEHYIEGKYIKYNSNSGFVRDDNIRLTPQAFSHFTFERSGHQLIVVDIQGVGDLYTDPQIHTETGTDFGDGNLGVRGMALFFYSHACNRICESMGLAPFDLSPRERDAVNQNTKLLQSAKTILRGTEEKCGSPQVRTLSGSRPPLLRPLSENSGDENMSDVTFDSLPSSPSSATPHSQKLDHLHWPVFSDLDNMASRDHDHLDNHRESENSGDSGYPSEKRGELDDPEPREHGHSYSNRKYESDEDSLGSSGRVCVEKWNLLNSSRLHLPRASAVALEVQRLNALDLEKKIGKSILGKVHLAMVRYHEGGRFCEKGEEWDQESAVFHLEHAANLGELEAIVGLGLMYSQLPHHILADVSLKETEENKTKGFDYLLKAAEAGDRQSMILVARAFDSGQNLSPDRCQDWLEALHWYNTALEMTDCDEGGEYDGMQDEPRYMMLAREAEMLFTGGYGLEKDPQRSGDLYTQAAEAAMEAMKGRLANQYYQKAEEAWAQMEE

Row | Structure (SMILES) | Activity [1] [%] | Activity [2] [%] | Activity [3] [%] | Activity [4] [%] | Activity [5] [%] | Activity [6] [%] | Activity [7] [%] | Activity [8] [%] | Activity [9] [%]
1 | c1ccc2c(c1)[nH]c1c2ccc2cc[nH]c21 | 111 | 98 | 120 | 107 | 76 | 116 | 93 | 104 | 101
2 | c1ccc2c(c1)[nH]c1c3cc[nH]c3ccc21 | 111 | 102 | 110 | 107 | 92 | 94 | 82 | 96 | 92
3 | O=Cc1c[nH]c2ccc3c4ccccc4[nH]c3c12 | 109 | 99 | 112 | 107 | 90 | 105 | 89 | 100 | 105
4 | O=Cc1c[nH]c2c1ccc1c3ccccc3[nH]c12 | 74 | 85 | 96 | 98 | 42 | 88 | 61 | 88 | 90
